High-throughput results as filed in PubChem BioAssay.
Runt-CBFb FRET – inhibitors of human RUNX1 Runt domain binding to CBFb; Q01196+Q13951; Cerulean-Runt/Venus-CBFb FRET ratio 530/480, 1 h; inhibition, % at 20 µM; 220,000 compounds, 0.46% hits;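 active means inhibition over about 50% at 20 µM in the single-dose screen, limit read from the data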;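 further: 0% = DMSO wells and 100% = excess unlabeled CBFb competitor control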
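test system = Cerulean-Runt domain fusion protein, energy donor | probe or stimulus = Venus-CBFb binding partner, 100 nM | incubation = two 1 h room-temperature incubations shielded from light | detection = fluorescence energy transfer, 422 nm excitation, 530/480 nm emission | measure = loss of energy transfer signal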
RanGTP-Imp inh – disruptors of Ran-importin-beta complex formation – biochemical, FRET, CFP-Ran, YFP-importin-beta, homogeneous, primary screen; AID 2216; inhibition, % (concentration not given with the values); 300,000 compounds, 1.1% hits; cell-free CFP-Ran/YFP-importin-beta FRET ratio;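 active means more than half of the replicate wells show a fall in the fluorescence ratio signal beyond about 16%, limit read from the data, passing the limit was not always enough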;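 further: 0% = DMSO wells and 100% = Ran loaded with GDP instead of GTP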
Runt-SMMHC FRET – Runt domain-CBFb-SMMHC interaction inhibition; Q01196+Q13951; Cerulean-Runt/Venus-CBFb-SMMHC FRET ratio 530/480, 1 h; inhibition, % at 20 µM; 220,000 compounds, 0.74% hits;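 active means mean inhibition across duplicate retests at 20 µM reaching about 50%, limit read from the data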;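 further: 0% = DMSO wells and 100% = wells with excess untagged CBFb-SMMHC; inhibitors lower the FRET ratio by blocking Runt binding to CBFb-SMMHC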
Hck-Nef inh – human Hck-Nef kinase inhibition. inhibition, % at 20 µM. P08631. AID 463187. Recombinant Hck-YEEI plus Nef, Z-Lyte FRET kinase assay. 220,000 compounds, 0.68% hits;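 active means Hck-Nef kinase inhibition above about 50%, limit read from the data; inactive means inhibition below that limit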;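 further: 0% = DMSO with Hck plus Nef and 100% = Hck alone without Nef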
Target sequence (P08631 whole entry, looked up): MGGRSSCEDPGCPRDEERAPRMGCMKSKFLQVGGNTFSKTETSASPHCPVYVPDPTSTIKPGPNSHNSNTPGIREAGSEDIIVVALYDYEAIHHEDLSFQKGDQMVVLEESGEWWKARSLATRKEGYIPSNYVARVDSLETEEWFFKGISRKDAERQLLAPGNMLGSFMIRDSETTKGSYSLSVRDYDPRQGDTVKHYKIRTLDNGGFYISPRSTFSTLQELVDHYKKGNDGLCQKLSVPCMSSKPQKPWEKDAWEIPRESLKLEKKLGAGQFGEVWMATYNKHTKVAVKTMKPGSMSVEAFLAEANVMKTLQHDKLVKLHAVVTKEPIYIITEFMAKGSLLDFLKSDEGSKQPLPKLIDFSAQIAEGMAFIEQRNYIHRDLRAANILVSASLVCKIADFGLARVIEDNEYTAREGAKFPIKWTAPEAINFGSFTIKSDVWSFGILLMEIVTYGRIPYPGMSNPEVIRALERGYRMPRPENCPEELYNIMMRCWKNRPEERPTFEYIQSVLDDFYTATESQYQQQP
* marks the source's active call; other numbers are inactive results; u = inconclusive; x = not tested or not shown; + = active, no number. Shown are actives, neighbours in structure and some others; about 1.8% of the full set was active somewhere.

SMILES | Runt-CBFb FRET | RanGTP-Imp inh | Runt-SMMHC FRET | Hck-Nef inh
CCOC(=O)N1CCN(c2nc(-c3ccccc3)c3cc(C)ccc3n2)CC1 | x | 18.2* | x | x
CC(C)CN(C(=O)CN1CCc2ccccc21)c1c(N)n(CC(C)C)c(=O)[nH]c1=O | 35.0 | 8.2 | 72.5* | 3.4
CCc1ccc(-c2cc(C(F)(F)F)n3nc(C(=O)Nc4c(C)nn(Cc5ccccc5C)c4C)cc3n2)s1 | 7.1 | 35.0* | 11.9 | 6.4
O=C(CCSc1ccc(Cl)cc1)Nc1cccnc1 | 1.5 | 0.8 | 0.0 | -1.9
CCN1/C(=C2/SC(=S)N(NC(C)=O)C2=O)Sc2ccc(OC)cc21 | x | 34.4* | x | x
CC(=Nc1ccc(C)cc1)c1sc2ccccc2c1O | -45.1 | 73.2* | 51.2 | 1.1
Cn1nc(-c2ccc(Cl)cc2)c2cc(C(=O)NCCN3CCOCC3)sc21 | 3.1 | 136.4* | -4.1 | 1.6
CCC[C@H]1COCCS(=O)(=O)N1Cc1ccc(Br)cc1 | x | 0.1 | x | x
Cc1ccc(CNc2nc(N)c([N+](=O)[O-])c(Nc3ccc(F)cc3)n2)cc1 | 0.2 | 18.8* | 4.2 | 0.3
CN1CCc2c(sc(/N=C/c3ccco3)c2C(N)=O)C1 | 106.1* | -2.5 | 62.5* | 4.5
O=C(CN1CCN(Cc2ccc3c(c2)OCO3)CC1)N1CCc2[nH]c3ccccc3c2C1 | -6.2 | 32.0* | -10.5 | 2.6
COc1ccc2c(C=Nc3c(C)n(C)n(-c4ccccc4)c3=O)c(O)n(Cc3ccco3)c(=O)c2c1 | -9.9 | 20.4* | -139.6 | 1.1
O=S(=O)(Nc1cccc2ncccc12)c1cccs1 | -0.8 | 3.2 | 2.1 | 1.8
CC(=O)CSc1nnc(C(F)(F)F)n1C | 4.8 | 5.3 | -3.1 | 12.8
CCOC(=O)c1cc2c(ccc3ccccc32)oc1=O | 85.3* | u | 91.5* | 22.9
Cc1cccn2c(=O)c3cc(C(=O)NCC(C)C)sc3nc12 | x | -3.6 | x | x
Cc1cc(C)nc(N/N=C/C2=C(O)CC(c3ccc(F)cc3)CC2=O)n1 (configuration not stated) | 2.1 | 3.6 | -0.9 | 13.6
O=C(c1ccc2nc(Cc3ccccc3F)oc2c1)N1CC[C@H](O)C1 | x | -1.6 | x | x
c1csc(-c2nnsc2-c2nc3ccccc3[nH]2)c1 | 3.5 | 0.5 | 15.0 | -2.9
CCCCc1cc(=O)oc2c(CN(C)C)c(O)ccc12 | 47.8 | 9.7 | 106.8* | 83.0*
Cc1ccc(CCC(=O)Nc2ccccc2C(=O)O)o1 | x | 2.2 | x | x
COc1ccc(-c2oc3cccnc3c2C#CC2(O)CCCCC2)cc1 | x | 22.6* | x | x
CN(C)CCCC(C)(O)C(C)(C)c1ccccc1 (configuration not stated) | 73.4* | -3.2 | -2.8 | 3.3
O=C(Nn1c(O)c(C=C2N=c3ccccc3=N2)sc1=S)c1ccc(Cl)cc1 | 7.9 | 33.5* | -6.3 | 0.2
Cc1ccc(C(=O)N/C(=C/c2ccccc2)C(=O)NCC2CCCO2)cc1 (configuration not stated) | 0.0 | 0.9 | 0.4 | 3.9
SMILES | Runt-CBFb FRET | RanGTP-Imp inh | Runt-SMMHC FRET | Hck-Nef inh
CCOc1ccccc1N(CC(=O)NCCSc1ccccc1)S(C)(=O)=O | 0.4 | 7.1 | 2.6 | 13.5
COCCCNC(=S)NCCNc1nc2cc(C)cc(C)c2cc1C#N | 33.8 | 0.2 | 45.1 | 23.7
O=S(=O)(Nc1c(F)cccc1F)c1ccc(Cl)nc1 | x | -1.4 | x | x
Cc1ccc(S(=O)(=O)Oc2ccc(C3C4=C(CCCC4=O)N(CCC(=O)O)C4=C3C(=O)CCC4)cc2Cl)cc1 | 4.9 | 128.5* | x | 31.8
COC(=O)c1ccc(NC(=O)c2cccc(C)c2[N+](=O)[O-])cc1 | 2.5 | 0.6 | -4.9 | 20.6
CCCc1cc(C(=O)O)c2ccccc2n1 | 0.2 | 3.4 | -7.1 | 0.9
Cc1ccc2nc3nc(NCC4CCCO4)c(C(=O)NC4CCCC4)cc3c(=O)n2c1 (configuration not stated) | 19.2 | 180.6* | 63.2* | 163.8*
O=c1[nH]c(=S)[nH]c2c1C(c1ccc(Br)cc1)c1c([nH]c(=S)[nH]c1=O)O2 | x | 0.1 | x | x
COCCCn1c(=NC(=O)c2ccc3c(c2)OCO3)c(C#N)cc2c(=O)n3cccc(C)c3nc21 | 126.9* | x | 154.9* | x
O=C(O)c1cc2cc(Cl)cc(Cl)c2oc1=O | -9.5 | -2.0 | -60.0 | -1.3
Cc1ccc(CN2CC(C(=O)Nc3cccc(S(=O)(=O)N4CCCCC4)c3)CC2=O)cc1 (configuration not stated) | -1.8 | 2.8 | -3.7 | 3.2
Cn1cc(Cl)c(C(=O)N/N=C/c2ccc3c4c(cccc24)CC3)n1 | x | 2.5 | x | x
COCCn1c(C)cc2c(c1=O)C(c1ccccc1F)C(C#N)=C(N)O2 (configuration not stated) | 6.0 | 63.0* | 32.8 | -0.1
[O-]c1c[n+](-c2ccc(-[n+]3cc([O-])on3)cc2)no1 | 5.9 | x | -3.4 | 28.5
CCc1ccc(CN2CCC(n3nccc3NC(=O)c3cccc(F)c3)CC2)cc1 | x | -3.0 | x | x
COC(=O)c1ccc2nc(NC(=O)C(C)C)sc2c1 | -1.2 | 29.5* | -1.8 | 15.9
CN1CCC(N(C)C(=O)/C(C#N)=C/c2ccc(OC(F)F)cc2)CC1 | 1.9 | 8.6 | 2.4 | 16.9
CC(=O)c1ccc(S(=O)(=O)NC2CC(=O)N(c3ccc(C)c(C)c3)C2)cc1 (configuration not stated) | x | -2.2 | x | x
Cc1cccc(C)c1NC(=O)CN1C(=O)S/C(=C\c2cccn2-c2cccc(C(=O)O)c2)C1=O | 0.3 | 0.9 | 0.9 | 14.7
Cc1cc(=O)oc2cc(NC(=O)c3ccccc3OC(F)F)ccc12 | x | -1.8 | x | x
O=C1c2ccncc2C(=O)N1Cc1cccc(Cl)c1 | -2.8 | 2.5 | -0.8 | -0.8
O=C1c2ccccc2C(=O)N1CCc1csc(NNc2nc(CCN3C(=O)c4ccccc4C3=O)cs2)n1 | x | 3.3 | 4.2 | 69.2*
CCc1ccc(CNC(=O)c2ccc(NC(=O)C3=CSCCO3)cc2)cc1 | x | 1.8 | x | x
CC(C)c1c(C(=O)N/N=C/c2ccc(OCc3ccccc3)cc2)nnn1-c1nonc1N | x | + | x | x
CCCn1c(C)cc(C(=O)CN2C(=O)c3cccc(N)c3C2=O)c1C | 19.1 | x | 57.2* | -0.2
SMILES | Runt-CBFb FRET | RanGTP-Imp inh | Runt-SMMHC FRET | Hck-Nef inh
CCN1CCN(CCOc2cccc(Oc3ccccc3)c2)CC1 | -1.6 | 2.0 | 1.9 | 23.8
Cc1c(NS(=O)(=O)c2cccs2)cccc1-c1nc2cccnc2s1 | -1.2 | -4.1 | -2.3 | 5.7
N#Cc1cc2c(=O)n3ccccc3nc2n(-c2ccccc2Cl)c1=O | 3.0 | 135.9* | 89.6* | +
Cc1ccc(S(=O)(=O)Oc2ccc(C3C4=C(CCCC4=O)OC4=C3C(=O)CCC4)cc2)cc1 | x | 1.4 | -5.5 | 2.0
CC1CC1c1ccc(/C=C(\C#N)C(=O)Nc2cccc(Cl)c2Cl)o1 (configuration not stated) | -20.1 | 40.4* | -111.8 | 1.6
Oc1ccc(/C=N/Nc2cc(N3CCCC3)nc(N3CCCC3)n2)cc1 | 2.2 | 85.8* | -0.8 | 0.5
CCCn1nc(NS(=O)(=O)c2ccccc2)c2cc3ccccc3nc21 | -7.9 | 2.3 | -12.1 | x
CCN1C(=O)/C(=C/C=C2/CCCN2C)OC1=S | 2.6 | 0.9 | 125.1* | 12.2
CC(=O)c1nn(-c2cccc(Br)c2)cc1C(=O)c1ccc(Br)cc1 | -0.2 | 29.2* | 0.1 | -20.8
COc1ccc(CCNC(=O)c2cc(-c3ccncc3)nc3c(Cl)cccc23)cc1OC | -8.4 | 4.5 | 3.5 | -0.4
